Assay results from different studies.
Lines come from different studies, so protocols differ.
Target: MAP kinase-activated protein kinase 2 (MAPKAPK2, Homo sapiens, UniProt P49137)

The inhibition of Cn1cc(-c2cc(F)cc(N3CCn4c(cc5c4CCCC5)C3=O)c2CO)cc(Nc2ccc(N3CCN(C4COC4)CC3)cn2)c1=O is reported as 5% (enzyme activity; inhibitor; 0.1 µM).
For COc1cc(Cl)c(C(=O)N[C@@H](CN[C@H]2CC[C@@H](N)CC2)Cc2ccc(C#N)cc2)cc1-c1ccc(CN[C@H](C)c2ccc(C)cc2)o1, the remaining activity was 107% (enzyme activity; inhibitor; 1 µM).
With O=c1[nH]c2ccccc2n1C1CCN(Cc2ccc(-c3[nH]c4cc5ncnc5cc4nc3-c3ccccc3)cc2)CC1 the remaining signal was 98.7% (cell-free assay; 0.5 µM).
COc1ncccc1-c1cnn2ccc(N3CCN(C(=O)OC(C)C)CC3)nc12 gave a remaining binding of 100% (binding; competition with immobilised ligand; 1 µM).
The remaining activity of CC(C)(C)c1cc(C=C(C#N)C#N)cc(Br)c1O is reported as 92.3% (enzyme activity; inhibitor; 0.5 µM).
For Nc1ncc(-c2nc(N3CCOCC3)nc(N3CCOCC3)n2)c(C(F)F)n1, the remaining binding was 85% (binding; competition with immobilised ligand; 10 µM).
C#Cc1n[nH]c2c(-c3cn(C(C)c4ccccn4)c(=O)[nH]c3=O)cc(F)cc12 (centres unmarked) gave an inhibition of 13.1% (enzyme activity; inhibitor; 1 µM).
Cn1cncc1[C@@](O)(COc1ccc(C#N)cc1-c1ccc(OC(F)(F)F)cc1)c1ccc(C#N)cc1 has a remaining binding of 61% (cell-free assay; competition with immobilised ligand; 1 µM).
For Cc1nn(C)cc1-c1nc2c(N3CCN(Cc4ccc(Cl)cc4)CC3)c(Cl)cnc2[nH]1, the remaining binding was 100% (binding; competition with immobilised ligand; 1 µM).
The inhibition of Cn1cc(-c2cccc(N3CCc4c(sc5c4CC(C)(C)C5)C3=O)c2CO)cc(Nc2ccncn2)c1=O is reported as -5% (enzyme activity; inhibitor; 1 µM).
For COc1cc(Nc2ncc(F)c(Nc3ccc4c(n3)NC(=O)C(C)(C)O4)n2)cc(OC)c1OC, the inhibition was 0% (binding; 10 µM).
